# Screening results: PubChem BioAssay, Broad Institute
# Hits are enriched below; roughly 2.3% of the tested compounds scored in any of these assays.
# F508del corr = CFTR F508del correction in bronchial cells; CFBE cells, YFP halide quenching; stimulated with forskolin plus potentiator P3; % fluorescence drop versus neutral controls; activity (quench increase), % at 7.58 µM; 350,000 tested, 0.36% active; AID 720511;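 active = mean added fluorescence quench of at least 8% versus neutral control, with both replicates also reaching 8%; inconclusive = only one of the mean or replicate conditions met; inactive = mean below 8% and not both replicates reaching 8%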;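 note: cells transiently co-express mutant CFTR-F508del with the halide-sensitive YFP; corrector assay measuring rescue of mutant channel to the surface after 24 h compound exposure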
# PDI turbidity = inhibitors of human protein disulfide isomerase | P07237 | PDI insulin aggregation turbidity, A650, 90 min | inhibition, % at 10 µM | 350,000 tested, 0.052% active;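 active = mean inhibition across replicates of 30% or more, whatever share of single replicates reach that level; inconclusive = mean inhibition below 30% while every single replicate reaches 30%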
# Target sequence (P07237 whole entry, looked up): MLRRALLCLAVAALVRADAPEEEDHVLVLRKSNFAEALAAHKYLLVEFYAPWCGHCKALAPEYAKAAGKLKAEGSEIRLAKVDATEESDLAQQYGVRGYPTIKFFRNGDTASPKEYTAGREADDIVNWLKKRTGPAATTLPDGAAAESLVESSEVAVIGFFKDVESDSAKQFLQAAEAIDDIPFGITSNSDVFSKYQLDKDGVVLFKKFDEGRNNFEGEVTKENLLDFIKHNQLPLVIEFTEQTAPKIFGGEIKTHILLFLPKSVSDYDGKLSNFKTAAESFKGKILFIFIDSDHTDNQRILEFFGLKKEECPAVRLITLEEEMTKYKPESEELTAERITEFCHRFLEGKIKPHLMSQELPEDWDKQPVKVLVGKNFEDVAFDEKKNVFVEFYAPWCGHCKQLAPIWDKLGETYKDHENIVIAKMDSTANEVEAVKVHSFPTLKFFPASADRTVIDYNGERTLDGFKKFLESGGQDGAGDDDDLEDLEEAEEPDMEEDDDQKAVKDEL
# DENV2 CPE = inhibitors of DENV2 cytopathic effect; DENV2-infected cells, cytopathic effect rescue, plate reader; 350,000 tested, 1.7% active; CPE inhibition, % at 9.99 µM; in the data active = CPE inhibition above about 20%, passing the limit was not always enough; inconclusive = no clear call, values can overlap the other calls; tested in BHK-21 cells;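 note: 0% = median of neutral control wells and 100% = median of positive control wells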
# Cneo AK release = Cryptococcus neoformans lysis via adenylate kinase release; lysis activity, % at 15 µM; 360,000 tested, 0.2% active; C. neoformans lysis, adenylate kinase release luminescence, 4 h; normalised: neutral wells 0, clomiphene wells 100;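 active = mean lysis activity across replicates of at least 80%, whatever share of replicates individually reach that level; inactive = mean lysis activity below 80%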
#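 Material – Cryptococcus neoformans yeast cells · Quantity – 5 × 10^6 yeast cells/mL · Buffer or medium – YPD medium · Compound – single dose · Timing – 4 h static compound exposure, 37 °C, read 1 h post-reagent · Signal – adenylate kinase release luminescence · Read-out basis – lysis from increased AK signal · Benchmarks – Clomiphene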
# Statin myotox sup = protects C2C12 myotubes from simvastatin toxicity; ATP luminescence, 48 h; scaled: DMSO 0, geranylgeraniol control 100; rescue of ATP level, % at 7.49 µM; 330,000 tested, 0.78% active;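 active = mean ATP rescue above about 67%, or every replicate alone reaching that limit, limit read from the data, passing the limit was not always enough; inconclusive = no clear call, values can overlap the other calls; inactive = mean under the limit and some replicate under it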;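 note: myotubes were challenged with 10 µM simvastatin during compound exposure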
# ERp5 inh = inhibitors of human ERp5; inhibition, % at 9.99 µM; ERp5 insulin aggregation, absorbance 650 nm, 90 min; 350,000 tested, 0.05% active; AID 651711;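 active = mean replicate inhibition above about 25%, with every replicate also reaching it, limit read from the data, passing the limit was not always enough; inconclusive = only one of those two criteria met; inactive = neither criterion met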
# Active calls of the source: *; ? = inconclusive; · = not tested or not shown.
SMILES,F508del corr,PDI turbidity,DENV2 CPE,Cneo AK release,Statin myotox sup,ERp5 inh
O=C(C[C@@H]1CC[C@@H]2[C@H](COC[C@H](O)CN2C(=O)Nc2ccc(Cl)c(Cl)c2)O1)NCc1ccc(Cl)c(Cl)c1,0,·,44*,-7,-13,2
N#CC(c1ccc(Cl)cc1)c1ccc(Cl)nn1 (stereo not given),·,-20,·,-1,106*,·
O=C(Cc1ccccn1)NCC[C@@H]1CC[C@@H](NC(=O)Nc2ccc(F)cc2)[C@@H](CO)O1,2,·,6,-2,2,0
COc1ccc(CCNC(=O)c2ccc(OC)c(OC)c2)cc1OC,1,-1,-2,-2,-12,4
COc1ccc(S(=O)(=O)Nc2ccc3c(c2)CC(=O)N([C@H](C)CO)C[C@@H](C)[C@@H](CN(C)S(=O)(=O)c2ccc(Cl)cc2)O3)cc1,1,·,9,0,-45,-2
COc1ccc(CC(=O)Nc2ccc(S(=O)(=O)Nc3cc(C)nc(C)n3)cc2)cc1OC,0,-6,30*,0,-35,1
CCCN(C)C[C@@H]1Oc2cc(C3=CCCCC3)ccc2S(=O)(=O)N([C@@H](C)CO)C[C@H]1C,0,·,·,·,-89,·
COc1ccccc1C(=O)N1C[C@H]2[C@@H](c3ccccc31)[C@@H](CO)N2C(=O)Cc1ccccc1,7,·,?,101*,-24,21
CC(C)NC(=O)Nc1ccc2c(c1)C(=O)N([C@H](C)CO)C[C@H](C)[C@H](CN(C)Cc1ccccc1)O2,2,·,4,4,17,1
Cc1ccc(S(=O)(=O)N(C)C[C@H]2Oc3ccc(NS(=O)(=O)c4ccccc4)cc3C(=O)N([C@@H](C)CO)C[C@H]2C)cc1,2,·,-12,1,·,-7
CCOC(=O)CN1CC23C=CC(O2)C(C(=O)NCCc2ccccc2)C3C1=O (stereo not given),-3,·,22*,0,0,0
COc1cc(/C=C/C(=O)OCC(=O)Nc2ccc(C)c(S(=O)(=O)N3CCCCC3)c2)ccc1O,·,14,5,1,·,8
O=C(NC(Cc1ccccc1)C(=O)N1CCN(S(=O)(=O)c2ccccc2F)CC1)c1ccccc1 (stereo not given),8.7*,7,7,-2,23,9
C[C@@H]1CCCCO[C@H](CN(C)C(=O)Nc2ccc3c(c2)OCO3)[C@H](C)CN([C@@H](C)CO)C(=O)c2cc(NC(=O)Cc3ccccc3)ccc2O1,0,·,-8,12,·,·
CCOc1ccc(C(=O)Oc2cc(C)[nH]c(=O)c2[N+](=O)[O-])cc1,-1,6,-2,0,127*,-1
CCC(=O)N1[C@H](CO)[C@@H](c2ccccc2)C12CN(Cc1nccs1)C2,5,·,73*,·,·,-1
CN(C)C(=O)[C@H]1[C@H](CO)[C@H]2Cn3c(ccc(-c4cccc(F)c4)c3=O)[C@@H]1N2CC1CC1,0,·,·,·,2,·
O=S(=O)(c1cccc(F)c1)N1CC[C@@H]2[C@@H](CO)Nc3ccc(C#Cc4cccc(F)c4)cc3[C@@H]21,3,·,23*,-10,-27,·
COC(=O)N(C)C[C@@H]1OCc2cn(nn2)CCCC(=O)N([C@H](C)CO)C[C@H]1C,1,·,-2,-1,2,0
CO[C@H]1CN(C)C(=O)c2ccc(NS(=O)(=O)CC(F)(F)F)cc2OC[C@H](C)N(C)C[C@H]1C,-2,·,-2,-5,-8,0
CCOc1cccc(-c2c(C(=O)N/N=C/c3ccc(C)o3)nnn2-c2nonc2N)c1,1,4,19,-1,12,27*
C[C@@H]1CCCCO[C@@H](CN(C)C(=O)Nc2ccc(F)cc2)[C@H](C)CN([C@H](C)CO)C(=O)c2cc(NC(=O)c3ccncc3)ccc2O1,2,·,27*,-4,·,-1
COc1ccc(/C=N/NC(=O)c2cccnc2)cc1CSc1ccccn1,11*,2,-3,-2,-8,-2
CCC(=O)N1CC(=O)N2[C@@H](CO)[C@@H](c3ccc(-c4ccccc4F)cc3)[C@@H]2C1,0,·,1,·,·,-5
Nc1ccccc1SC(CC(=O)c1ccccc1)c1cccc([N+](=O)[O-])c1 (stereo not given),-8,56*,-4,-1,10,5
SMILES,F508del corr,PDI turbidity,DENV2 CPE,Cneo AK release,Statin myotox sup,ERp5 inh
O=C(Nc1nnc(-c2cccs2)o1)c1ccco1,-3,-7,-3,-1,69*,4
C[C@@H]1CCCCO[C@H](CN(C)C)[C@@H](C)CN([C@H](C)CO)C(=O)c2cc(NS(=O)(=O)c3cccs3)ccc2O1,-2,·,-10,14,·,-4
COc1cccc(N2CCc3c(C)nc4ccc(Cl)cc4c32)c1,5,-5,41*,10,-40,-1
O=C(C[C@H]1C=C[C@@H](NS(=O)(=O)c2ccccc2)[C@@H](CO)O1)N1CCc2ccccc2C1,2,·,-1,-2,3,-1
Cc1ccc(CNC(=O)COC(=O)c2ccc(S(=O)(=O)N(C)C)cc2)cc1,8.1*,4,9,1,5,1
CN1CCN(C(=O)C[C@@H]2CC[C@H]3[C@H](COc4ccc(NC(=O)c5cccs5)cc4C(=O)N3C)O2)CC1,2,·,1,-1,25,-6
COc1ccc(NC(=O)N(C)C[C@H]2OCCCC[C@@H](C)Oc3ccc(NS(=O)(=O)c4ccc(OC)cc4)cc3C(=O)N([C@@H](C)CO)C[C@@H]2C)cc1,-1,·,-13,-1,·,·
Cc1ccc(OCCNC(=O)/C=C/c2ccccc2)cc1,-5,-1,28*,·,8,-2
COc1ccc(S(=O)(=O)Nc2ccc3c(c2)C(=O)N([C@@H](C)CO)C[C@@H](C)[C@@H](CN(C)Cc2ccncc2)OCCCC[C@H](C)O3)cc1,-3,·,37*,4,·,-2
CS(=O)(=O)c1ccc(-c2cnc3c(NC=O)cc(-c4ccsc4)cn23)cc1,-1,9,-1,5,-10,3
O=C(NCC[C@H]1CC[C@H](NS(=O)(=O)Cc2ccccc2)[C@H](CO)O1)C1CCOCC1,0,·,4,-1,3,2
CCC(=O)N1C[C@@H](C)[C@H](OC)CN(C)C(=O)c2cc(NC(=O)c3ccno3)ccc2OC[C@@H]1C,3,·,·,·,12,·
COc1ccc(C(=O)N2CC=C(c3ccccc3)CC2)cc1S(=O)(=O)N1CCOCC1,·,-1,·,0,82*,·
CCOC(=O)N1CCN(C(=S)NC(=O)c2nn(C)cc2Br)CC1,-2,9,-1,-9,125*,3
COc1ccc2c3c(n(C)c2c1)[C@@H](CO)N(C(=O)C1CCOCC1)CC31CCN(C(=O)C2CCOCC2)CC1,1,·,13,·,·,-9
CCC(=O)N1[C@H](CO)[C@@H]2c3ccccc3N(C(=O)CC(F)(F)F)C[C@@H]21,-2,·,5,0,-30,4
O=C(NC(=S)Nc1ccc(Cl)cc1)c1ccccc1,2,-2,7,3,-11,3
C[C@H]1CN([C@@H](C)CO)C(=O)c2cc(/C=C/c3ccccc3)cnc2O[C@H]1CN(C)S(C)(=O)=O,-2,·,17,19,6,0
O=C(c1ccccn1)N1CC[C@@H]2[C@@H](CO)Nc3ccc(-c4ccccc4F)cc3[C@@H]21,2,·,21*,-2,8,·
